Not all results are given here.
Apaf1 activ: activators of human Apaf-1 apoptosome, primary screen, biochemical, DEVD-Rh110 fluorescence, uHTS; Apoptotic protease-activating factor 1 (Homo sapiens), O14727; Apaf-1 apoptosome caspase-3 activation; hits give low values; activity change, negative = activation, % at 20 µM; 0.31% of 330,000 active;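 active means activity change at or below -40% at 20 µM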
Target sequence (O14727 whole entry, looked up): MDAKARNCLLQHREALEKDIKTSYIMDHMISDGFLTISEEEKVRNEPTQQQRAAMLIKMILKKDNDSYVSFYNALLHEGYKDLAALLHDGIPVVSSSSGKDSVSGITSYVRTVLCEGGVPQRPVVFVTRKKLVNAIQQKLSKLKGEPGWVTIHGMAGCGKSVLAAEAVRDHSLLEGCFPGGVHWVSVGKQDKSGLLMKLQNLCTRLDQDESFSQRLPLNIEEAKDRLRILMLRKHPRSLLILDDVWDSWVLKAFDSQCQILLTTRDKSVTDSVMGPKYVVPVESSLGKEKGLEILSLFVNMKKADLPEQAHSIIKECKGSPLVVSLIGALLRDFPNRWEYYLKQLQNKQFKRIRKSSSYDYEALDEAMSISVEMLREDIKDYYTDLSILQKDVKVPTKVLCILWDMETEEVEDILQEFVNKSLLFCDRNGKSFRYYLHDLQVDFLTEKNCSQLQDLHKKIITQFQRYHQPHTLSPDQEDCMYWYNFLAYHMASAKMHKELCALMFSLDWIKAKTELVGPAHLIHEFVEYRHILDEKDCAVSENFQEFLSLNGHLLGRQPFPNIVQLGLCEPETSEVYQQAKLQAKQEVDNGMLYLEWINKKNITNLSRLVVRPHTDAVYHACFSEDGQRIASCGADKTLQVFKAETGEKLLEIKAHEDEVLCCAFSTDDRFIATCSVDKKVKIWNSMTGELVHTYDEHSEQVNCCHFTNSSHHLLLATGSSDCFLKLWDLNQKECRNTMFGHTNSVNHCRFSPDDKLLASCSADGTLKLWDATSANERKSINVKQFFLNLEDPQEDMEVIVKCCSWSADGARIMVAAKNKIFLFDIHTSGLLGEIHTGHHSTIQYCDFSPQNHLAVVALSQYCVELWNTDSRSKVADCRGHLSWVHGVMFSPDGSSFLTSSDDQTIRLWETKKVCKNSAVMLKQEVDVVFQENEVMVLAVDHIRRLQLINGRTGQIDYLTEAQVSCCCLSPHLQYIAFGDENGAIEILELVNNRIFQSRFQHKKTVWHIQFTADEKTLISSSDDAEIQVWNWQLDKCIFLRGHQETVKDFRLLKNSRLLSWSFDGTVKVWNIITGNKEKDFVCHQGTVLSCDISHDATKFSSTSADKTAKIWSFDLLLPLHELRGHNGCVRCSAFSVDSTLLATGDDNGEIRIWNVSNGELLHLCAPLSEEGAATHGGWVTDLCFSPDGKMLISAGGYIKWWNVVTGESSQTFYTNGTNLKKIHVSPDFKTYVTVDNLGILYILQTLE
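System: Reconstituted apoptosome of Apaf-1, cytochrome c, caspase-9, procaspase-3 | Reagent: dATP, cytochrome c, and (Z-DEVD)2-Rh110 caspase-3 substrate | Times: 30 min compound preincubation and 50 min reaction, both room temperature | Detection: Caspase-3-released Rh110 fluorescence, 540 nm emission, 480 nm excitation | Measure: Caspase-3 activity via Apaf-1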
Rh110 interf act: Rh110 fluorescence interference by putative Apaf-1 activators, confirmation, artefact control for Apaf-1 activator project, biochemical, 20 µM. AID 504616, 2011. shares compounds with Apaf1 activ. fluorescence interference (activity change), % at 20 µM, hits read low. quenched caspase reaction, Ex480/Em540. 980 tested, under 10 active;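 active means mean activity change at or below -40% when tested at 20 µM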
Apaf-1 act conf: Apaf-1 activators, single-dose retest, confirmation, biochemical, fluorescence, DEVD-Rh110, 20 µM; shares compounds with Apaf1 activ; reconstituted apoptosome caspase-3 activity; hits give low values; activity change, negative = activation, % at 20 µM; 5% of 980 active; AID 504617, 2011;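 active means mean activity change at or below -40%, meaning activation of 40% or more, at 20 µM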
Hits are given with their value; – = inactive; · = no result given.

SMILES | Apaf1 activ | Rh110 interf act | Apaf-1 act conf
S=C(Nc1cccnc1)Nc1cccc2cnccc12 | – | · | ·
CCNC(=O)Oc1ccc[nH]c1=O | – | · | ·
Oc1ccc(Br)cc1CNc1cccc2cccnc12 | – | · | ·
Cc1cc(NC(=O)CCSc2ccccc2)ccc1Br | -65 | – | –
O=C(NC1=C(Nc2ccc(Cl)cc2)C(=O)c2ccccc2C1=O)c1ccccc1 | – | · | ·
Nc1ccc(N2CCCCCC2)cc1 | – | · | ·
Cc1ccc(CN2C(=O)CCC2C(=O)NCC2CCCO2)cc1 (stereo not given) | -88 | – | –
COc1ccc(NC(=S)Nc2cccc3ccccc23)cc1OC | – | · | ·
Cc1cc(C)n(CCNC(=O)C2CCC(=O)N(CCc3cccc(F)c3)C2)n1 (stereo not given) | -456 | – | –
COc1ccc(NC(=S)Nc2ccccn2)c(OC)c1 | -48.0 | – | –
COc1ccc2cc1Oc1ccc(cc1)C[C@H]1c3c(cc4c(c3Oc3cc5c(cc3OC)CCN(C)[C@@H]5C2)OCO4)CCN1C | – | · | ·
COCCCOc1cc(NCc2ccccc2)c2ncn(C(C)C)c2c1 | – | · | ·
CCOc1ccc(S(=O)(=O)N(CC(=O)N2CCc3ccccc32)Cc2ccco2)cc1 | -307 | – | –
Cc1ccc(-n2nc3ccc(N)cc3n2)c(C)c1 | – | · | ·
COCCCC/C(=N\OCCN)c1ccc(C(F)(F)F)cc1 | – | · | ·
Cc1ccc(C2(C)NC(=O)N(CC(=O)Nc3ccc4[nH]c(=O)[nH]c4c3)C2=O)cc1 (stereo not given) | -58 | – | –
CN(C)CCNC(=O)C(=O)NCC1OCCN1S(=O)(=O)c1cc(F)ccc1F (stereo not given) | – | · | ·
NC(=O)C1CCN(C2=C(Cl)C(=O)c3ccccc3C2=O)CC1 | – | · | ·
Nc1ccc2ncccc2c1 | – | · | ·
CCOC(=O)C1CCN(C(=O)Nc2ccc3nc(-c4ccco4)c(-c4ccco4)nc3c2)CC1 | – | · | ·
Cc1cc(C)c2nc(N(CCCN(C)C)C(=O)c3ccc4c(c3)CCCC4)sc2c1 | – | · | ·
CCC(C)c1ccc(NC(=O)C2CCN(c3ncccn3)CC2)cc1 (stereo not given) | -122 | – | –
CC(=O)N(C)C1=C(N2CCOCC2)C(=O)c2ccccc2C1=O | – | · | ·
Cc1c(CCC(C)C)c(=O)n2c([nH]c3ccccc32)c1C#N | – | · | ·
CN(C)CCN(C(=O)c1ccc2c(c1)CCCC2)c1nc2cc3c(cc2s1)OCCO3 | – | · | ·
SMILES | Apaf1 activ | Rh110 interf act | Apaf-1 act conf
c1cc2c3c(cccc3c1)NC1(CCC3(CC1)Nc1cccc4cccc(c14)N3)N2 | – | · | ·
CCOc1ccc(NC(=S)Nc2cccc3ccccc23)cc1 | – | · | ·
CCCCCCCCCCCCCCCC[n+]1cccc2ccccc21 | – | · | ·
CCC(CN(C)C)Oc1cc(NCc2ccccc2)c2ncn(C(C)C)c2c1 (stereo not given) | – | · | ·
Cc1c(Cc2ccccc2)sc(/N=C/c2c(O)ccc3ccccc23)c1C(N)=O | -63 | – | –
CCN1/C(=C/C=C/C=C/c2sc3ccccc3[n+]2CC)Sc2ccccc21 | – | · | ·
COc1ccccc1C(CNC(=O)c1ccc(S(=O)(=O)NCc2ccco2)cc1)N(C)C (stereo not given) | -53 | – | –
CC(=O)[C@H]1[C@@H]2C(=O)N(c3cccc(Cl)c3)C(=O)[C@@H]2[C@H]2c3ccccc3C=CN21 | – | · | ·
CN(C(=S)Nc1ccc(SC(F)F)cc1)c1ccc(O)cc1 | – | · | ·
CCCCN(CC)c1nc(N)c2c(N)nc(OCC)cc2c1C#N | – | · | ·
O=C1C(Nc2cccc(O)c2)=C(N2CCCCC2)C(=O)c2ccccc21 | – | · | ·
COc1ccc(N2CCN(C(=O)Cc3ccc(OC)c(OC)c3)CC2)cc1 | -535 | – | –
CC/C(=C(\c1ccccc1)c1ccc(OCCN(C)C)cc1)c1ccccc1 | – | · | ·
COc1ccc(NC(=O)CN(C)C(=O)C2CSC3(C)CCC(=O)N23)cc1 (stereo not given) | – | · | ·
CCc1ccc2nc(N(CCCN(C)C)C(=O)c3ccc(S(=O)(=O)N(C)C4CCCCC4)cc3)sc2c1 | – | · | ·
CN1CCN(c2ccccc2NC(=O)c2ccc(-c3ccc(Cl)c(Cl)c3)o2)CC1 | – | · | ·
CCCCC(CC)CN=C(N)NC(N)=NCCCCCCN=C(N)NC(N)=NCC(CC)CCCC (stereo not given) | – | · | ·
CN(C)c1ccc(NC(=O)Oc2ccccc2)cc1 | – | · | ·
CCOc1ccc(CCNC(=O)c2ccc3c(=O)[nH]c4c(C(=O)NC(C)C)sc(=S)n4c3c2)cc1 | -515.0 | – | –
O=C(c1ccco1)[C@@H]1[C@@H]2C(=O)N(c3ccccc3)C(=O)[C@@H]2C2c3ccccc3C=CN21 (stereo not given in full) | – | · | ·
O=C1C=C(Nc2ccccc2C(=O)O)c2ccccc2C1=O | – | · | ·
O=C(NCCCn1ccnc1)c1cn(Cc2ccc(F)cc2)nn1 | -41 | – | –
CCOc1ccc(-c2cc(C(=O)NCCCn3ccnc3)c3cc(Br)ccc3n2)cc1 | – | · | ·
COc1ccc(OC)c2sc(N(CCCN(C)C)C(=O)c3ccc(S(=O)(=O)N4CCc5ccccc5C4)cc3)nc12 | – | · | ·
COc1ccccc1-n1c(N)c(C(=O)NCC2CCCO2)c2nc3ccccc3nc21 (stereo not given) | – | · | ·
SMILES | Apaf1 activ | Rh110 interf act | Apaf-1 act conf
COc1ccc(C(C)(C)C)cc1NC(=O)CNc1cccc2ccccc12 | – | · | ·
Cc1c(CCO)c(=O)[nH]n1S(=O)(=O)c1cccc(C(F)(F)F)c1 | -92 | – | –
Cc1ccc(S(=O)(=O)C(C#N)c2nc3ccccc3nc2N2CCCC2)cc1 (stereo not given) | – | · | ·
CC(C)COCC(CN(Cc1ccccc1)c1ccccc1)N1CCCC1 (stereo not given) | – | · | ·
COc1ccc2ccccc2c1C1CC(=O)N2CN(C)CSC2=C1C#N (stereo not given) | – | · | ·
COc1ccc(CN2C(=O)c3cccnc3C2=O)cc1S(=O)(=O)N1CCOc2ccccc21 | -52 | – | –
O=C(Nc1ccccc1C(=O)Nc1cccnc1)c1ccccc1 | -166 | – | –
Cc1[nH]n(-c2ccccc2)c(=O)c1/C=N/NC(=O)c1cccc([N+](=O)[O-])c1 | – | · | ·
CCCCn1nnc(NC(=O)Cc2ccc(Cl)cc2)n1 | -95.0 | – | –
COc1ccc(OC)c(-c2nn(-c3ccccc3)cc2C(=O)NCC(c2ccco2)N2CCCC2)c1 (stereo not given) | -117 | – | –
O=C(CCc1ccccc1)Nc1ccc(NC(=O)c2ccco2)cc1 | -193 | – | –
Cc1cccc(C)c1NC(=O)CSc1nnc(-c2ccco2)c(-c2ccco2)n1 | – | · | ·
O=C(COc1ccc2ccc(=O)oc2c1)Nc1ccc(N2CCCCC2)cc1 | – | · | ·
COc1ccc(C(=O)CN2C(=O)c3ccccc3C2=O)cc1 | -165 | – | –
CCCCCCc1cc2cc(-c3nnc(-c4ccccc4OC)o3)c(=O)oc2cc1O | – | · | ·
Cn1c(C(=O)NCCN2CCCCCC2)cc2c(=O)n(C)c3ccccc3c21 | – | · | ·
CCCCCOC(=O)c1c(N)n(CCOC)c2nc3ccccc3nc12 | – | · | ·
COc1cc(/C=N/N=C(N)N)ccc1OCc1ccc(Cl)cc1 | – | · | ·
Cc1nn(Cc2c(F)c(F)c(F)c(F)c2F)c(C)c1NC(=O)c1ccc(COc2ccc(Cl)cc2Cl)o1 | – | · | ·
